Laboratory results from ChEMBL document CHEMBL5252546, “Salutaxel, a Conjugate of Docetaxel and a Muramyl Dipeptide (MDP) Analogue, Acts as Multifunctional Prodrug That Inhibits Tumor Growth and Metastasis” (J Med Chem, 2018).
Values belong to the compound of their own block, whether it stands above or below them. Active and inactive are the calls of the source. The calls are words filed in the database; no cut-off is given here.

Columns and labels:
[1] = Half life in mouse tumor implanted with mouse 4T1 cells at 5.7 mg/kg,iv measured upto 72 hrs; format: ADME, organism-based, Neoplasm
4T1 [2] = experiment: Antitumor activity against mouse 4T1 cells implanted in BALB/c mouse assessed as decrease in neutrophil in peripheral blood at 11.4 mg/kg,iv administrated qd for 2 days by blood smear staining microscopic analysis; format: functional, organism-based; conditions: time 2.0 day
Procedure, shortened: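 On day 19 after 4T1 implantation, mice were randomized into five groups and given iv vehicle or test article, plus ip C12-iE-DAP (50 μg/mouse) and MDP (100 μg/mouse), once daily for 2 days. Mice were killed 6 h later. Peripheral blood neutrophils/leukocytes were counted on stained blood smears at 1000×.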

[3] = Cmax in mouse tumor implanted with mouse 4T1 cells at 5.7 mg/kg,iv measured upto 72 hrs; format: ADME, organism-based, Neoplasm; design: time < 72 hrs, dose 5.7 mg/kg, route iv
4T1 [4] = experiment: Antitumor activity against mouse 4T1 cells implanted in BALB/c mouse assessed as decrease in serum MMP9 level at 5.7 mg/kg,iv administrated once per week for 4 weeks by ELISA; format: functional, organism-based
4T1 [5] = experiment: Antitumor activity against mouse 4T1 cells implanted in BALB/c mouse assessed as increase in tumor NOD1 expression level at 5.7 mg/kg,iv administrated once per week for 4 weeks in presence of MDA-205 by western blot assay; format: functional, organism-based
Procedure, shortened: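 Tumour-bearing BALB/c mice (4T1 cells into mammary fat pad) given iv saline vehicle or test agents once weekly for 4 weeks. Tumours excised and probed by western blot for MMP9, MMP2 and NOD1, β-actin as loading control. Bands averaged over five mice per group; representative of two independent experiments.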

4T1 [6] = experiment: Antitumor activity against mouse 4T1 cells implanted in BALB/c mouse assessed as decrease in serum MMP9 level at 5.7 mg/kg,iv administrated once per week for 4 weeks in presence of MDA-205 by ELISA; format: functional, organism-based
4T1 [7] = experiment: Antitumor activity against mouse 4T1 cells implanted in BALB/c mouse assessed as decrease in MMP8 mRNA expression in lung at 20 mg/kg,iv administrated qd for 2 days by qRT-PCR analysis; format: functional, organism-based; conditions: time 2.0 day
Procedure, shortened: (§1)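 Day 19 after 4T1 implantation, mice randomised into five groups; iv vehicle or 20 mg/kg plus ip C12-iE-DAP (50 μg/mouse) and MDP (100 μg/mouse) once daily for 2 days; killed after 48 h; lung mRNA for MMP8, MMP9, PROK2, S100A8, S100A9 and IL-1β by qPCR; mean ± SEM.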

[8] = Cmax in Beagle dog at 1 mg/kg,iv measured upto 24 hrs; format: ADME, organism-based, Canis lupus familiaris; design: dose 1 mg/kg, time < 24 hrs, route iv; conditions: in vivo
Procedure, shortened: (§2)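 Beagle dogs were given a single iv infusion at 1, 2 or 4 mg/kg. Plasma parent drug and released docetaxel were followed over time. Cmax, Tmax, AUC, MRT, t1/2, CL and Vss were reported by sex and for all dogs combined.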

[9] = Tmax in rat at 4 mg/kg,iv measured upto 24 hrs; format: ADME, organism-based; conditions: in vivo
[10] = Drug metabolism in rat urine assessed as metabolite docetaxel formation at 4 mg/kg,iv measured after 24 hrs; format: ADME, organism-based; conditions: in vivo
[11] = Volume of distribution at steady state in female Beagle dog at 1 mg/kg,iv measured upto 24 hrs; format: ADME, organism-based, Canis lupus familiaris; conditions: in vivo, read-out: Vdss
[12] = Half life in female rat at 4 mg/kg,iv measured upto 24 hrs; format: ADME, organism-based; conditions: in vivo
[13] = AUC (0-t) in female rat at 4 mg/kg,iv measured upto 24 hrs; format: ADME, organism-based; design: time < 24 hrs, dose 4 mg/kg, route iv; conditions: in vivo
Procedure, shortened: (§3)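 Single iv dose: rats 2, 4 or 8 mg/kg by intravenous injection; Beagle dogs 1, 2 or 4 mg/kg by intravenous infusion. Plasma concentration–time data were analysed by sex and pooled. Reported parameters: Cmax, Tmax, AUC0−t, AUC0−∞, MRT0−∞, t1/2, CL, Vss, given as mean ± SD.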

[14] = AUC (0-t) in rat at 2 mg/kg,iv measured upto 24 hrs; format: ADME, organism-based; design: dose 2 mg/kg, time < 24 hrs, route iv; conditions: in vivo; procedure, shortened: as §3
4T1 [15] = experiment: Antitumor activity against mouse 4T1 cells implanted in BALB/c mouse assessed as decrease in spleen MDSC cells at 5 mg/kg,iv measured after 28 days (reference value: 38%); format: functional; design: scale not given: the % may be the effect or the level left; conditions: time 28 day
KM12 = experiment: Antiproliferative activity against human KM12 cells assessed inhibition of cell growth incubated for 72 hrs by SRB assay; format: functional, cell-based; conditions: KM12, 72 h
[16] = Clearance in male Beagle dog at 2 mg/kg,iv measured upto 24 hrs; format: ADME, organism-based, Canis lupus familiaris; conditions: in vivo; procedure, shortened: as §2
[17] = Half life in rat at 8 mg/kg,iv measured upto 24 hrs; format: ADME, organism-based; conditions: in vivo
MDA-MB-435 = experiment: Antiproliferative activity against human MDA-MB-435 cells assessed inhibition of cell growth incubated for 72 hrs by SRB assay; format: functional, cell-based; conditions: MDA-MB-435, 72 h
[18] = Toxicity in HaM/ICR mouse assessed as effect on motor coordination at 5 to 20 mg/kg,iv; format: organism-based; conditions: in vivo, dose 5-20 mg/kg
4T1 [19] = experiment: Antitumor activity against mouse 4T1 cells implanted in BALB/c mouse assessed as decrease in PROK2 mRNA expression in lung at 20 mg/kg,iv administrated qd for 2 days by qRT-PCR analysis; format: functional, organism-based; conditions: time 2.0 day; procedure, shortened: as §1
[20] = Volume of distribution at steady state in male rat at 2 mg/kg,iv measured upto 24 hrs; format: ADME, organism-based; conditions: in vivo, read-out: Vdss
Cytochrome P450 2B6 = Cytochrome P450 2B6 (Homo sapiens, UniProt P20813); experiment: Inhibition of CYP2B6 in human liver microsomes using probe substrate at 0.1 to 100 uM in presence of NADPH; format: ADME, Microsome; conditions: dose 0.1-100 µM
[21] = AUC (0-t) in male rat at 4 mg/kg,iv measured upto 24 hrs; format: ADME, organism-based; design: time < 24 hrs, dose 4 mg/kg, route iv; conditions: in vivo; procedure, shortened: as §3
[22] = Drug distribution in rat liver at 4 mg/kg,iv measured by 0.25 hrs; format: ADME, organism-based; conditions: in vivo
Procedure, shortened: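 Rats received 4 mg/kg iv. Parent drug and released docetaxel were assayed in tissues and plasma from the first sampling at 0.25 h to 24 h. The lower limit of quantitation was 200 ng/g.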

[23] = Volume of distribution at steady state in male Beagle dog at 2 mg/kg,iv measured upto 24 hrs; format: ADME, organism-based, Canis lupus familiaris; conditions: in vivo, read-out: Vdss
HT-29 = experiment: Antiproliferative activity against human HT-29 cells assessed inhibition of cell growth incubated for 72 hrs by SRB assay; format: functional, cell-based; conditions: HT-29, 72 h
4T1 [24] = experiment: Antitumor activity against mouse 4T1 cells implanted in BALB/c mouse assessed as decrease in serum IL-6 level at 5 mg/kg,iv administrated once per week for 4 weeks by ELISA; format: functional, organism-based
Procedure, shortened: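 4T1 fat-pad model in BALB/c mice, iv 5–20 mg/kg once weekly for 4 weeks, with vehicle and naive groups; serum MMP9, TIMP-1, IL-6 and S100A9 measured by mouse ELISA kits.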

[25] = Tmax in female rat at 2 mg/kg,iv measured upto 24 hrs; format: ADME, organism-based; conditions: in vivo
[26] = AUC (0-t) in male Beagle dog at 1 mg/kg,iv measured upto 24 hrs; format: ADME, organism-based, Canis lupus familiaris; design: dose 1 mg/kg, time < 24 hrs, route iv; conditions: in vivo; procedure, shortened: as §3
[27] = Half life in Beagle dog at 1 mg/kg,iv measured upto 24 hrs; format: ADME, organism-based, Canis lupus familiaris; conditions: in vivo
[28] = Cmax in Beagle dog at 2 mg/kg,iv measured upto 24 hrs; format: ADME, organism-based, Canis lupus familiaris; design: dose 2 mg/kg, time < 24 hrs, route iv; conditions: in vivo; procedure, shortened: as §2
[29] = AUC (0-infinity) in female rat at 4 mg/kg,iv measured upto 24 hrs; format: ADME, organism-based; design: time < 24 hrs, dose 4 mg/kg, route iv; conditions: in vivo; procedure, shortened: as §3
[30] = Half life in mouse tumor implanted with mouse 4T1 cells at 10 mg/kg,iv measured upto 72 hrs; format: ADME, organism-based, Neoplasm

Sequence of Cytochrome P450 2B6 (P20813 whole entry): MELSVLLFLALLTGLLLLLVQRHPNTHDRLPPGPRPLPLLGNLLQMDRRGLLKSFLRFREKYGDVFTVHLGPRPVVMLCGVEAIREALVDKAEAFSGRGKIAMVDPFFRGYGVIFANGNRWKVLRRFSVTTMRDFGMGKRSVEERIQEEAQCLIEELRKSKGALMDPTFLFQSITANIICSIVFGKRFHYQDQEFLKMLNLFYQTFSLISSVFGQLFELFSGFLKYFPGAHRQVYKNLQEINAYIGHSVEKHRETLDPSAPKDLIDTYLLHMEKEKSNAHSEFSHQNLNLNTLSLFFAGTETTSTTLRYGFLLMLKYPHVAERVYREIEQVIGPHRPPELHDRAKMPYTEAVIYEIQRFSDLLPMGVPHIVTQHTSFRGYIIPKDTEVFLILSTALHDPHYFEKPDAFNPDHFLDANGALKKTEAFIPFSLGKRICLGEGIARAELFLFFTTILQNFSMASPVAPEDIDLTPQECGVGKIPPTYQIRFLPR

- half-life [1]: 49.1 h
- Cmax [3]: 950 nM
SMILES: CC(=O)O[C@@]12CO[C@@H]1C[C@H](O)[C@@]1(C)C(=O)[C@H](O)C3=C(C)[C@@H](OC(=O)[C@H](O)[C@@H](NC(=O)OC(C)(C)C)c4ccccc4)C[C@@](O)([C@@H](OC(=O)c4ccccc4)[C@H]21)C3(C)C [DOCETAXEL ANHYDROUS]
- Activity (4T1 [2]): Active
- Activity (4T1 [4]): Active
- Activity (4T1 [5]): inactive
- Activity (4T1 [6]): Active

SMILES: CC(=O)O[C@@]12CO[C@@H]1C[C@H](O)[C@@]1(C)C(=O)[C@H](O)C3=C(C)[C@@H](OC(=O)[C@H](OC(=O)CCC(=O)NCCCC[C@H](NC(=O)CC[C@@H](NC(=O)[C@H](C)NC(=O)/C=C/c4ccc(F)cc4Cl)C(N)=O)C(=O)O)[C@@H](NC(=O)OC(C)(C)C)c4ccccc4)C[C@@](O)([C@@H](OC(=O)c4ccccc4)[C@H]21)C3(C)C
- Activity (4T1 [7]): Active
- Cmax [8]: 3880 ng/mL
- Tmax [9]: 4.98 min
- Drug metabolism [10]: Metabolite_Detected
- Vd [11]: 0.204 L/kg
- half-life [12]: 10.4 min
- AUC(0-t) at 24 h [13]: 13000 ng·h/mL
- AUC(0-t) at 24 h [14]: 5200 ng·h/mL
- Activity (4T1 [15]): 36.2%
- IC50 (KM12): 16.3 nM
- clearance [16]: 7.13 mL/min/kg
- half-life [17]: 18.3 min
- IC50 (MDA-MB-435): 16.3 nM
- Activity [18]: Non-Toxic
- Activity (4T1 [19]): Active
- Vd [20]: 0.076 L/kg
- inhibition (INH) (Cytochrome P450 2B6): Not Active
- AUC(0-t) at 24 h [21]: 20700 ng·h/mL
- Drug uptake [22]: Active
- Vd [23]: 0.09 L/kg
- IC50 (HT-29): 16.3 nM
- Activity (4T1 [24]): Active
- Tmax [25]: 4.98 min
- AUC(0-t) at 24 h [26]: 1590 ng·h/mL
- half-life [27]: 21.3 min
- Cmax [28]: 12700 ng/mL
- AUC(0-inf) [29]: 13000 ng·h/mL
- half-life [30]: 93.6 min
